Experimental data published in ChEMBL document CHEMBL1629533, “Identification of the spiro(oxindole-3,3'-thiazolidine)-based derivatives as potential p53 activity modulators” (J Med Chem, 2010).
Activity calls are given as the source filed them. The calls are words filed in the database; no cut-off is given here.

How the values were obtained:
U-937 = assay: Cytotoxicity against human U937 cells after 24 to 48 hrs by MTT assay; type: functional, cell-based
M14 [1] = assay: Cytotoxicity against human M14 cells after 24 to 48 hrs by MTT assay; type: functional, cell-based
HEK293 = assay: Cytotoxicity against transformed human HEK293 cells after 24 to 48 hrs by MTT assay; type: functional, cell-based
M14 [2] = assay: Cell cycle arrest in human M14 cells assessed as decrease in G0/G1 phase accumulation at 3 uM after 24 hrs by flow cytometry; type: functional; design: scale not given: the % may be the effect or the level left
Outline: (§1)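 Trypsinized, washed in PBS, stained in the dark at 4 °C for 30 min with 0.1% sodium citrate, 0.1% Triton X-100 and propidium iodide. Analyzed by FACScan flow cytometry. Phase distribution (G0/G1, S, G2/M) given as percentage of cells.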

M14 [3] = assay: Induction of cell morphology impairment in human M14 cells assessed as cell detachment at cytotoxic IC50 concentration after 48 hrs by phase contrast microscopy
M14 [4] = assay: Induction of cell morphology impairment in human M14 cells assessed as emergence of round and damaged cells at cytotoxic IC50 concentration after 10 hrs by phase contrast microscopy; type: functional, cell-based
Outline: (§2)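 Logarithmically growing M14 cells plated at 10⁵ cells/mL, with compound added after 24 h and vehicle controls alongside. Followed by inverted phase-contrast time-lapse microscopy at 37 °C under 5% CO₂, images taken hourly for up to 72 h. Rounding, blebbing and detachment scored at 10, 24 and 48 h.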

M14 [5] = assay: Cell cycle arrest in human M14 cells assessed as accumulation at G2/M phase at 3 uM after 24 hrs by flow cytometry; type: functional, cell-based; outline: as §1
M14 [6] = assay: Induction of apoptosis in human M14 cells assessed as caspase-3 activation at supra cytotoxic IC50 concentration after 16 to 24 hrs by Western blot; type: functional, cell-based
M14 [7] = assay: Induction of apoptosis in human M14 cells at 1 to 5 uM after 24 hrs; type: functional, cell-based
M14 [8] = assay: Induction of cell morphology impairment in human M14 cells at cytotoxic IC50 concentration by phase contrast microscopy; type: functional, cell-based; outline: as §2
M14 [9] = assay: Cell cycle arrest in human M14 cells assessed as accumulation at G2 phase at 3 uM after 24 hrs by flow cytometry; type: functional; outline: as §1
M14 [10] = assay: Induction of apoptosis in human M14 cells assessed as PARP cleavage at 0.1 to 0.3 uM after 16 hrs by Western blot; type: functional, cell-based
Outline: (§3)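 M14 cells (1 × 10⁶ per flask) exposed 16 and 24 h, then lysed in ice-cold Triton lysis buffer with protease inhibitors. Equal protein run on 8-12% SDS-PAGE and blotted to nitrocellulose. Probed overnight at 4 °C for cleaved active caspase-3 subunits or PARP cleavage (85 kDa fragment), with HRP secondary and ECL read-out. Tubulin reprobe.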

M14 [11] = assay: Induction of apoptosis in human M14 cells assessed as caspase-3 activation at 0.1 to 0.3 uM after 16 hrs by Western blot; type: functional, cell-based; outline: as §3
M14 [12] = assay: Effect on cell cycle progression in human M14 cells at 1 uM after 24 hrs by flow cytometry; type: functional, cell-based
Outline: (§4)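 M14 cells at 2,5 × 10⁵ cells/mL in 12-well plates, treated 24 h (vehicle controls run alongside). Cells were trypsinised, washed in PBS and stained with propidium iodide in 0.1% sodium citrate/0.1% Triton X-100 at 4 °C for 30 min in the dark. FACScan analysis gave the percentage of cells in G0/G1, S and G2/M. Hypodiploid nuclei were scored as apoptotic.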

M14 [13] = assay: Effect on cell cycle progression in human M14 cells at 0.3 uM after 24 hrs by flow cytometry; type: functional, cell-based; outline: as §4
M14 [14] = assay: Increase in p53 expression in human M14 cells at 0.3 uM after 24 to 48 hrs by Western blot; type: functional, cell-based
Outline: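 M14 cells (1 × 10⁶ per flask) treated 24 and 48 h alongside untreated controls. Lysed in ice-cold Tris/NaCl/EDTA/1% Triton buffer with protease inhibitors. Equal protein run on 8-12% SDS-PAGE and blotted to nitrocellulose. Blocked in milk/Tween-TBS, anti-p53 overnight at 4 °C, HRP secondary, ECL detection. Cytoplasmic p53 read, with tubulin as reprobe.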

M14 [15] = assay: Increase in p53 expression in human M14 cells at 3 uM after 24 to 48 hrs by Western blot; type: functional, cell-based
Outline: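 M14 cells (1 × 10⁶ per flask), treated for 24 and 48 h. Lysed in ice-cold 50 mM Tris, 150 mM NaCl, 10 mM EDTA, 1% Triton with protease inhibitors. Equal protein run on 8-12% SDS-PAGE and blotted to nitrocellulose. Cytoplasmic p53 probed overnight at 4 °C, detected by HRP secondary and ECL, with tubulin as loading reprobe.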

SMILES | IC50 (U-937) [µM] | IC50 (M14 [1]) [µM] | IC50 (HEK293) [µM] | other results
Cc1ccc(CN2C(=O)[C@@H]3CS[C@]4(C(=O)Nc5ccccc54)N3C2=O)cc1 | 5.91 | 13.3 | 4.53 | 
COc1cc(CN2C(=O)[C@@H]3CS[C@]4(C(=O)N(C(=O)c5ccc(C)cc5)c5ccc(C)cc54)N3C2=O)cc(OC)c1OC | 2.42 | 5.95 | 3.81 | 
CC1(C)CCC(N2C(=O)[C@@H]3CS[C@]4(C(=O)Nc5ccc(Br)cc54)N3C2=O)CC1 | > 40 | > 40 | > 40 | 
COc1cc(CN2C(=O)[C@@H]3CS[C@]4(C(=O)Nc5ccc(C)cc54)N3C2=O)cc(OC)c1OC | 2.06 | 2.4 | 2.04 | Activity (M14 [2]): 20%; Activity (M14 [3]): Active; Activity (M14 [4]): Active; Activity (M14 [5]): Active; Activity (M14 [6]): inactive; Activity (M14 [7]): inactive; Activity (M14 [8]): Active; Activity (M14 [9]): 47%
CC1(C)CCC(N2C(=O)[C@@H]3CS[C@]4(C(=O)Nc5ccccc54)N3C2=O)CC1 | 2.61 | 7.07 | 4.22 | 
O=C1[C@@H]2CS[C@]3(C(=O)Nc4ccccc43)N2C(=O)N1Cc1ccccc1 | 3.9 | 10.6 | 4.8 | 
COc1cccc2c1C(=O)c1c(O)c3c(c(O)c1C2=O)C[C@@](O)(C(=O)CO)C[C@@H]3O[C@H]1C[C@H](N)[C@H](O)[C@H](C)O1 [DOXORUBICIN] | 0.8 | 1 | 0.9 | 
CN1C(=O)[C@]2(SC[C@H]3C(=O)N(C4CCC(C)(C)CC4)C(=O)N32)c2ccccc21 | > 40 | > 40 | > 40 | 
O=C1[C@@H]2CS[C@]3(C(=O)Nc4ccccc43)N2C(=O)N1Cc1ccc(Cl)cc1 | 0.87 | 0.53 | 0.44 | Activity (M14 [3]): Active; Activity (M14 [10]): Active; Activity (M14 [11]): Active; Activity (M14 [4]): Active; Activity (M14 [12]): inactive; Activity (M14 [13]): inactive; Activity (M14 [14]): Active; Activity (M14 [8]): Active
O=C1[C@@H]2CS[C@]3(C(=O)Nc4ccc(Br)cc43)N2C(=O)N1Cc1ccc(Cl)cc1 | 5.01 | 7.06 | 7.13 | 
CN1C(=O)[C@]2(SC[C@H]3C(=O)N(Cc4ccc(Cl)cc4)C(=O)N32)c2ccccc21 | 2.91 | 2.47 | 2.11 | 
Cc1ccc2c(c1)[C@@]1(SC[C@H]3C(=O)N(Cc4ccc(Cl)cc4)C(=O)N31)C(=O)N2 | 3.31 | 6.65 | 3.88 | Activity (M14 [15]): Active
COc1cc(CN2C(=O)[C@@H]3CS[C@]4(C(=O)N(C(=O)c5ccc(Cl)cc5)c5ccc(C)cc54)N3C2=O)cc(OC)c1OC | 3.11 | 8.14 | 4.71 | 
Cc1ccc(CN2C(=O)[C@@H]3CS[C@]4(C(=O)Nc5ccc(Br)cc54)N3C2=O)cc1 | 6.23 | 10.2 | 7.61 | 
O=C1[C@@H]2CS[C@]3(C(=O)N(C(=O)c4ccc(Cl)cc4)c4ccccc43)N2C(=O)N1Cc1ccc(Cl)cc1 | 2.61 | 3.37 | 5.01 | 
Cc1ccc(CN2C(=O)[C@@H]3CS[C@]4(C(=O)Nc5ccc(C)cc54)N3C2=O)cc1 | 2.77 | 3.39 | 3.01 | 
Cc1ccc(CN2C(=O)[C@@H]3CS[C@]4(C(=O)N(C)c5ccccc54)N3C2=O)cc1 | 16.8 | 31.8 | 10.7 | 
CCCC(=O)N1C(=O)[C@]2(SC[C@H]3C(=O)N(Cc4cc(OC)c(OC)c(OC)c4)C(=O)N32)c2cc(C)ccc21 | 4.1 | 7.4 | 4.42 | 
O=C1[C@@H]2CS[C@]3(C(=O)Nc4ccc(Br)cc43)N2C(=O)N1Cc1ccccc1 | 7.58 | 12 | 8.48 | 
COc1cc(CN2C(=O)[C@@H]3CS[C@]4(C(=O)Nc5ccccc54)N3C2=O)cc(OC)c1OC | 2.51 | 4.73 | 3.8 | 
COc1cc(CN2C(=O)[C@@H]3CS[C@]4(C(=O)N(C(=O)c5ccccc5)c5ccc(C)cc54)N3C2=O)cc(OC)c1OC | 4.31 | 7.84 | 4.22 | 
Cc1ccc2c(c1)[C@@]1(SC[C@H]3C(=O)N(C4CCC(C)(C)CC4)C(=O)N31)C(=O)N2 | 12.5 | 19.1 | 16 | 
O=C1[C@@H]2CS[C@]3(C(=O)N(C(=O)c4ccccc4)c4ccccc43)N2C(=O)N1Cc1ccc(Cl)cc1 | 3.12 | 3.25 | 3.5 | 
Cc1ccc2c(c1)[C@@]1(SC[C@H]3C(=O)N(Cc4ccccc4)C(=O)N31)C(=O)N2 | 2.09 | 3.88 | 3.3 | 
CCCC(=O)N1C(=O)[C@]2(SC[C@H]3C(=O)N(Cc4ccc(Cl)cc4)C(=O)N32)c2ccccc21 | 2.1 | 2.04 | 2.01 | 
Cc1ccc(C(=O)N2C(=O)[C@]3(SC[C@H]4C(=O)N(Cc5ccc(Cl)cc5)C(=O)N43)c3ccccc32)cc1 | 2.01 | 2.08 | 2.5 | 
COc1cc(CN2C(=O)[C@@H]3CS[C@]4(C(=O)N(C)c5ccccc54)N3C2=O)cc(OC)c1OC | 5.7 | 7.66 | 6.01 | 
CN1C(=O)[C@]2(SC[C@H]3C(=O)N(Cc4ccccc4)C(=O)N32)c2ccccc21 | 2.89 | 6.37 | 3.98 | 
COc1cc(CN2C(=O)[C@@H]3CS[C@]4(C(=O)Nc5ccc(Br)cc54)N3C2=O)cc(OC)c1OC | 5.02 | 11 | 9.31 | 
